Test results: ChEMBL document CHEMBL4393683, “A combinatorial approach for the discovery of drug-like inhibitors of 15-lipoxygenase-1” (Eur J Med Chem, 2019)
Active and inactive are the calls of the source. The calls are words filed in the database; no cut-off is given here.

Key:
[1] = Stability of compund in pH 7.5 HEPES buffer at 25 uM in presence of human recombinant N-terminal His6-tagged 15-LOX1 expressed in Escherichia coli BL21(DE3) by UV absorption analysis; assay type: physicochemical; conditions: pH 7.5, 25 µM
Summary of the method: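 LA-free control in 25 mM HEPES pH 7.5 at 25 µM compound, run in triplicate. Buffer plus compound was mixed with 10 µL ethanol in place of substrate, then 15-LOX-1 enzyme solution was added. DMSO/buffer served as the vehicle control and buffer replaced enzyme in the blank. Absorbance at 234 nm was monitored over time.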

[2] = Antioxidant activity assessed as ferric ion reducing activity by measuring Fe2+ levels using Fe2+-TPTZ measured 15 secs for 5 mins by FRAP assay; assay type: functional
[3] = Stability of compund in pH 7.5 HEPES buffer at 25 uM in presence of substrate linoleic acid by UV absorption analysis; assay type: physicochemical; conditions: pH 7.5, 25 µM
Summary of the method: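 Enzyme-free control in 25 mM HEPES pH 7.5 at 25 µM compound, run in triplicate, with buffer replacing enzyme. 10 µL of 500 µM linoleic acid stock in ethanol was added; ethanol alone served as the blank, and DMSO/buffer as the vehicle control. Absorbance at 234 nm was monitored over time.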

[4] = Antioxidant activity assessed as DPPH radical scavenging activity at 250 uM incubated for 15 mins under dark condition by spectrophotometric method; assay type: functional
Summary of the method: (§1)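 DPPH radical-scavenging assay run in triplicate in MeOH with 10% DMSO. Compounds were serially diluted 10-fold from a top concentration of 1 mM, or 250 or 500 µM for some, down to 1 nM, with DPPH fixed at 0.1 mM. Incubation was 15 min at ambient temperature, protected from light, with A517 read. The compound-only series was subtracted, data normalized to no-inhibitor absorbance, and EC50 fitted by nonlinear dose–response.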

[5] = target: T1, Polyunsaturated fatty acid lipoxygenase ALOX15 (Homo sapiens, UniProt P16050); experiment: Inhibition of human recombinant N-terminal His6-tagged 15-LOX1 expressed in Escherichia coli BL21(DE3) using linoleic acid as substrate preincubated for 8 mins followed by substrate addition by UV absorption analysis
T1 sequence (P16050 whole entry): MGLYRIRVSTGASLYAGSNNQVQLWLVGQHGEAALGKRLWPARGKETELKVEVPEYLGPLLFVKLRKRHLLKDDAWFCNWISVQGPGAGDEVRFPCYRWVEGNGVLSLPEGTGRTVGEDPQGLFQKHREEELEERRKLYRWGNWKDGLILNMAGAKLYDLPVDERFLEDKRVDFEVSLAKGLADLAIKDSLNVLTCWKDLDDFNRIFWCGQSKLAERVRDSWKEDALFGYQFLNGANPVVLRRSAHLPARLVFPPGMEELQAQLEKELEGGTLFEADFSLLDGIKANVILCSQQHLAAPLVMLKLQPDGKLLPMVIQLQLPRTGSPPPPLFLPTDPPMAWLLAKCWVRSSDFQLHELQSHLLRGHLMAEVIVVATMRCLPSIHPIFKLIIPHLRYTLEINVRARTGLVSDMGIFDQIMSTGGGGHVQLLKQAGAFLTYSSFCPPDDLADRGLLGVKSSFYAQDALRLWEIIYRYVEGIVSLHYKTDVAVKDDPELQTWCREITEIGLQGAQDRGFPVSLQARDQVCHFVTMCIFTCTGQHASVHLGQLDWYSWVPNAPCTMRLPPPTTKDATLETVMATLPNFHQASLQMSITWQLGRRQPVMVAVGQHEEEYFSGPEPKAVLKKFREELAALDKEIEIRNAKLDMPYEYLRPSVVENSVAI

[6] = Antioxidant activity assessed as DPPH radical scavenging activity incubated for 15 mins under dark condition by spectrophotometric method; assay type: functional; summary of the method: as §1
[7] = Antioxidant activity assessed as DPPH radical scavenging activity at 500 uM incubated for 15 mins under dark condition by spectrophotometric method; assay type: functional; summary of the method: as §1

Question: What does the source list for CCOC(=O)c1[nH]c2cc(Cl)ccc2c1/C=N/NC(=O)Cc1ccc(OC)c(OC)c1?
Answer: Stability [1]: Stable; Activity [2]: < 50 µmol/L; Stability [3]: Stable; Activity [4]: inactive

Question: With CCOC(=O)c1[nH]c2cc(Cl)ccc2c1/C=N/NC(=O)CNc1cccc([N+](=O)[O-])c1 as the compound, how does the IC50 [5] read?
Answer: The IC50 was > 10 µM.

Question: What does the source list for CCOC(=O)c1[nH]c2cc(Cl)ccc2c1C=O?
Answer: Activity [6]: inactive; Activity [2]: < 50 µmol/L

Question: With CCOC(=O)c1[nH]c2cc(Cl)ccc2c1/C=N/NC(=O)CSc1nc2ccccc2[nH]1 as the compound, how does the Activity [6] read?
Answer: Its Activity is “inactive”.

Question: And the Stability [1]?
Answer: The Stability was “Stable”.

Question: What about the Activity [2] of the same compound?
Answer: Its Activity is < 50 µmol/L.

Question: What about the Stability [3] of the same compound?
Answer: The Stability was “Stable”.

Question: Which IC50 [5] does the source give for CCOC(=O)c1[nH]c2cc(Cl)ccc2c1/C=N/NC(=O)Cc1cccs1 here?
Answer: The IC50 was > 10 µM.

Question: For CCOC(=O)c1[nH]c2cc(Cl)ccc2c1/C=N/NC(=O)COc1cccc2ccccc12, which IC50 [5] is on record?
Answer: Its IC50 is > 10 µM.

Question: For CCOC(=O)c1[nH]c2cc(Cl)ccc2c1/C=N/NC(=O)COc1ccc(Cl)cc1Cl, which Activity [6] is on record?
Answer: Its Activity is “inactive”.

Question: And the Stability [1]?
Answer: Its Stability is “Stable”.

Question: What about the Activity [2] of the same compound?
Answer: Its Activity is < 50 µmol/L.

Question: What about the Stability [3] of the same compound?
Answer: The Stability was “Stable”.

Question: Which results are given for CCOC(=O)c1[nH]c2cc(Cl)ccc2c1/C=N/NC(=O)COc1ccccc1Cl?
Answer: Stability [1]: Stable; Activity [2]: < 50 µmol/L; Stability [3]: Stable; Activity [4]: inactive

Question: With CCOC(=O)c1[nH]c2cc(Cl)ccc2c1/C=N/NC(=O)c1cc(C(C)(C)C)nn1Cc1cccc(C)c1 as the compound, how does the Activity [6] read?
Answer: The Activity was “inactive”.

Question: And the Activity [2]?
Answer: Its Activity is < 50 µmol/L.

Question: And the IC50 [5]?
Answer: Its IC50 is 4.22 µM.

Question: For CCOC(=O)c1[nH]c2cc(Cl)ccc2c1/C=N/NC(=O)CCC(C)C, which IC50 [5] is on record?
Answer: The IC50 was > 10 µM.

Question: Which EC50 [6] does the source give for O=C1O[C@H]([C@@H](O)CO)C(O)=C1O [ASCORBIC ACID] here?
Answer: Its EC50 is 17.2 µM.

Question: For CCOC(=O)c1[nH]c2cc(Cl)ccc2c1/C=N/NC(=O)CCCOc1ccc(Cl)cc1Cl, which IC50 [5] is on record?
Answer: The IC50 was > 10 µM.

Question: Which Stability [1] does the source give for CCOC(=O)c1[nH]c2cc(Cl)ccc2c1/C=N/NC(=O)COc1ccc(Cl)cc1 here?
Answer: Its Stability is “Stable”.

Question: What about the Activity [2] of the same compound?
Answer: Its Activity is < 50 µmol/L.

Question: And the Stability [3]?
Answer: Its Stability is “Stable”.

Question: What about the Activity [7] of the same compound?
Answer: The Activity was “inactive”.

Question: What does the source list for CCOC(=O)c1[nH]c2cc(Cl)ccc2c1/C=N/NC(=O)Cc1ccccc1?
Answer: Activity [6]: inactive; Activity [2]: < 50 µmol/L; IC50 [5]: > 10 µM

Question: Which IC50 [5] does the source give for CCOC(=O)c1[nH]c2cc(Cl)ccc2c1/C=N/NC(=O)CC1CCCC1 here?
Answer: The IC50 was > 10 µM.

Question: With CCCCC(=O)N/N=C/c1c(C(=O)OCC)[nH]c2cc(Cl)ccc12 as the compound, how does the IC50 [5] read?
Answer: The IC50 was > 10 µM.

Question: Which results are given for CCOC(=O)c1[nH]c2cc(Cl)ccc2c1/C=N/NC(=O)COc1ccccc1?
Answer: Activity [2]: < 50 µmol/L; IC50 [5]: > 10 µM; Activity [7]: inactive

Question: Which IC50 [5] does the source give for CCOC(=O)c1[nH]c2cc(Cl)ccc2c1/C=N/NC(=O)[C@H](Cc1ccccc1)NC(=O)OC(C)(C)C here?
Answer: The IC50 was > 10 µM.

Question: With CCOC(=O)c1[nH]c2cc(Cl)ccc2c1/C=N/NC(=O)COc1ccc([N+](=O)[O-])cc1 as the compound, how does the IC50 [5] read?
Answer: The IC50 was > 10 µM.

Question: Which Activity [6] does the source give for CCOC(=O)c1[nH]c2cc(Cl)ccc2c1/C=N/NC(=O)Cc1cccnc1 here?
Answer: Its Activity is “inactive”.

Question: And the Stability [1]?
Answer: Its Stability is “Stable”.

Question: And the Activity [2]?
Answer: The Activity was < 50 µmol/L.

Question: What about the Stability [3] of the same compound?
Answer: Its Stability is “Stable”.

Question: With CCOC(=O)c1[nH]c2cc(Cl)ccc2c1/C=N/NC(=O)Cc1cccc(O)c1 as the compound, how does the Activity [6] read?
Answer: The Activity was “inactive”.

Question: And the Stability [1]?
Answer: Its Stability is “Stable”.

Question: And the Activity [2]?
Answer: Its Activity is < 50 µmol/L.

Question: And the Stability [3]?
Answer: The Stability was “Stable”.

Question: And the IC50 [5]?
Answer: Its IC50 is 1.8 µM.

Question: With CCOC(=O)c1[nH]c2cc(Cl)ccc2c1/C=N/NC(=O)C1CCN(C(=O)OC(C)(C)C)CC1 as the compound, how does the Activity [6] read?
Answer: Its Activity is “inactive”.

Question: And the Stability [1]?
Answer: The Stability was “Stable”.

Question: And the Activity [2]?
Answer: Its Activity is < 50 µmol/L.

Question: And the Stability [3]?
Answer: The Stability was “Stable”.

Question: And the IC50 [5]?
Answer: Its IC50 is 0.47 µM.

Question: Which IC50 [5] does the source give for CCOC(=O)c1[nH]c2cc(Cl)ccc2c1/C=N/NC(=O)CCc1ccccc1 here?
Answer: Its IC50 is > 10 µM.
